Assay results published in ChEMBL document CHEMBL2169883, “Design, synthesis, and structure-activity relationship of N-arylnaphthylamine derivatives as amyloid aggregation inhibitors” (J Med Chem, 2012).

Experiments:
[1] = Inhibition of amyloid beta (1 to 42) aggregation after 24 hrs by Thioflavin-T fluorescence assay
Method in brief: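 Nonaggregate Aβ1-42 (44 μM working solution) was then added, and plates were agitated at 37 °C for 24 h. Read-out used 10 μM ThT in Na2HPO4 pH 6.5 (ex 450/em 486 nm), in triplicate; IC50 came from % residual aggregate dose-response.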

Mus musculus [2] = assay: Toxicity in mouse assessed as incidence of side effect at 25 mg/kg, sc; type: organism-based; design: dose 25 mg/kg, route subcutaneous; conditions: in vivo
Mus musculus [3] = assay: Toxicity in mouse assessed as incidence of discomfort at 25 mg/kg, sc; type: organism-based; design: dose 25 mg/kg, route subcutaneous; conditions: in vivo
[4] = Tmax in mouse brain at 25 mg/kg, sc; type: ADME, organism-based; design: dose 25 mg/kg, route subcutaneous
Method in brief: (§1)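 Mice received 25 mg/kg sc in ethanol/PEG-400/saline (10:40:50). Trunk blood and brain were collected at 0–240 min. Plasma and brain homogenate were solid-phase extracted and quantified by RP-HPLC (UV 224 nm, internal standard), n = 3. Cmax and tmax were read directly from the data; brain and plasma AUCt were calculated by the linear trapezoidal rule to give the brain/plasma ratio.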

[5] = Ratio of drug level from brain to plasma in mouse at 25 mg/kg, sc; type: ADME, organism-based; design: dose 25 mg/kg, route subcutaneous; conditions: read-out: BPR; method in brief: as §1
[6] = Cmax in mouse brain at 25 mg/kg, sc; type: ADME, organism-based; design: dose 25 mg/kg, route subcutaneous; method in brief: as §1
[7] = Ratio of drug level from brain to plasma in rat administered via intranasal route; type: ADME; conditions: inhaled or intranasal, read-out: BPR
in vivo = conditions: rat, brain/plasma, po, 16 mg/kg

Compound | IC50 ([1]; read-out: IC50) | other results
COC(=O)c1ccccc1Nc1c(O)ccc2ccccc12 | > 20 µM | 
COc1ccc(Sc2ccc(OC)c3ccccc23)cc1 |  | IC50 [1]: ND(Insoluble)
Oc1ccc(Sc2ccc(O)c3ccccc23)cc1 | 10.9 µM | 
CSc1ccc(Nc2ccc(N(C)C)c3ccccc23)cc1 | 2.2 µM | 
O=C(O)c1ccccc1Nc1c(O)ccc2ccccc12 | 14.1 µM | 
O=C(O)c1ccc(Nc2ccc(O)c3ccccc23)cc1 | 57.4 µM | 
O=C(O)c1ccc(Nc2cccc3ccccc23)cc1 | > 100 µM | 
COC(=O)c1ccc(Nc2ccc3ccccc3c2O)cc1 |  | IC50 [1]: ND(Insoluble)
COC(=O)c1ccc(Nc2ccc(O)c3ccccc23)cc1 | 5.1 µM | 
O=C(O)c1cc(Nc2ccc(O)c3ccccc23)ccc1O | 46.1 µM | 
Fc1ccc(Nc2ccc(F)c3ccccc23)cc1 | > 30 µM | 
COc1ccc(Nc2ccccc2)c2ccccc12 |  | IC50 [1]: ND(Insoluble)
O=S(=O)(c1ccc(O)cc1)c1ccc(O)c2ccccc12 | > 100 µM | 
COc1c(Nc2ccc(I)cc2)ccc2ccccc12 | > 5 µM | 
COC(=O)c1ccc(Nc2ccc(OC)c3ccccc23)cc1 |  | IC50 [1]: ND(Insoluble)
Oc1ccc2ccccc2c1Nc1c(O)ccc2ccccc12 |  | IC50 [1]: ND(Unstable)
O=C(O)c1ccccc1Nc1ccc(CCc2ccc(Cl)c(Cl)c2)cc1 | 2 µM | 
COc1c(Nc2ccccc2)ccc2ccccc12 | 33.6 µM | 
COc1ccc(Nc2ccc(OC)c3ccccc23)cc1 | 5.6 µM | Activity (Mus musculus [2]): Non-toxic; Activity (Mus musculus [3]): Non-toxic; Tmax [4]: 1 h; Kp [5]: 2; Cmax [6]: 410 ng/mL
COc1ccc(Nc2ccc(OC)c3ccccc23)cc1C(=O)O | > 80 µM | 
COc1ccc2ccccc2c1Nc1c(OC)ccc2ccccc12 | 5.7 µM | 

Compound | IC50 ([1]; read-out: IC50) | other results
Oc1ccc(Nc2ccc(O)c3ccccc23)cc1 | 1 µM | 
COc1ccc(Nc2ccc(C(=O)O)cc2)c2ccccc12 | > 60 µM | 
CCN(C)C(=O)Oc1cccc([C@H](C)N(C)C)c1 [RIVASTIGMINE] |  | Kp [7]: 3
O=C1c2ccccc2C(=O)c2c(O)c(O)cc(Nc3ccc(S(=O)(=O)O)cc3)c21 | 1.1 µM | 
COC(=O)c1ccccc1Nc1c(OC)ccc2ccccc12 | > 5 µM | 
O=C(O)c1ccccc1Nc1ccc(CCCc2ccc(Cl)c(Cl)c2)cc1 | 1 µM | 
OCc1ccc(Nc2ccc(O)c3ccccc23)cc1 |  | IC50 [1]: ND(Unstable)
Oc1ccc(Nc2ccccc2)c2ccccc12 | 5.4 µM | 
Oc1c(Nc2ccccc2)ccc2ccccc12 | 2.4 µM | 
COc1ccc(I)cc1Nc1ccc(OC)c2ccccc12 | > 5 µM | 
COC(=O)c1ccc(Nc2ccc3ccccc3c2OC)cc1 | > 20 µM | 
COc1ccccc1Nc1ccc(OC)c2ccccc12 | > 5 µM | 
O=C(O)c1ccc(Nc2ccc3ccccc3c2O)cc1 | 2.6 µM | 
O=C(O)c1cc2ccccc2c(Cc2c(O)c(C(=O)O)cc3ccccc23)c1O [PAMOIC ACID] | 38.2 µM | 
CSc1ccc(Nc2ccc(F)c3ccccc23)cc1 | > 5 µM | 
COC(=O)c1ccc(Nc2cccc3ccccc23)cc1 | > 20 µM | 
O=C(O)c1c(Nc2ccc(CCc3ccc(Cl)c(Cl)c3)cc2)cccc1C(F)(F)F | 0.1 µM | 
COc1ccc(S(=O)(=O)c2ccc(OC)c3ccccc23)cc1 |  | IC50 [1]: ND(Insoluble)
COc1c(Nc2ccc(C(=O)O)cc2)ccc2ccccc12 | > 20 µM | 
COc1ccc(Nc2ccc([N+](=O)[O-])c3ccccc23)cc1 | 2.7 µM | 
Cl.Nc1c2c(nc3ccccc13)CCCC2.O |  | Kp (in vivo): 5
